# Active and inactive are the calls of the source. No rule for the calls is given here.
# Target: Muscarinic acetylcholine receptor M3 (Rattus norvegicus) (UniProt P08483)
# Assay: rat M3 positive allosteric modulation check – CHO cells, calcium flux, selectivity assay for M5 PAM discovery project (AID 651931)
# Conditions: CHO-K1 rat M3, Fluo-4 calcium flux, ACh EC20; series mostly up to 30 µM
# In short: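 material = Fluo-4-loaded stable M3 CHO-K1 cells | also added = acetylcholine, EC20 | compound = 0.3% final DMSO | signal = Fluo-4 calcium flux | medium = HBSS, pH 7.4, plus 2.5 mM probenecid and 20 mM HEPES | read-out basis = % of maximal ACh response | incubation = dye load 45-60 min, 1.5 min compound, 50 s ACh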
# Sequence of Muscarinic acetylcholine receptor M3 (Rattus norvegicus) (P08483 whole entry, looked up): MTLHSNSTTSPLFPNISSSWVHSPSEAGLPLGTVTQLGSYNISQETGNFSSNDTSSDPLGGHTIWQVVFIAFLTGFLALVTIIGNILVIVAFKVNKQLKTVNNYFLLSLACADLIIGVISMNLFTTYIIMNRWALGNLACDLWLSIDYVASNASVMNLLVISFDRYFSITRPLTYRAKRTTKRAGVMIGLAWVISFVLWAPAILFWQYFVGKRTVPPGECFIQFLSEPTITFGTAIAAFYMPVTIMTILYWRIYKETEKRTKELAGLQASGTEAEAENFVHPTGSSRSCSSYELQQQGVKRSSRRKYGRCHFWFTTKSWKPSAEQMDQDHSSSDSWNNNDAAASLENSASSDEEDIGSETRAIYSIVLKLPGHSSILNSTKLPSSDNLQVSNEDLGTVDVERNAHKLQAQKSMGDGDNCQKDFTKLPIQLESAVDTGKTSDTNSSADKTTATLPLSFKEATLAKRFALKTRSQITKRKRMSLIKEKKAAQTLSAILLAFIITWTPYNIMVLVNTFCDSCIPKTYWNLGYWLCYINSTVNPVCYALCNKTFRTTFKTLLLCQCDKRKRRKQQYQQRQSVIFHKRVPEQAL
structure (smiles),measurement,value
O=C1C(=O)N(CCOc2ccccc2)c2ccc(OC(F)(F)F)cc21,outcome,inactive

# Source: PubChem BioAssay AID651931 (Vanderbilt Specialized Chemistry Center, 2012)
